According to ChEMBL document CHEMBL3352189 (J Med Chem, 2014):
Converted amounts (≈) assume the structure as drawn. The source made the active and inactive calls. The rule behind the calls is not given here.

Legend:
CYP2D6 = CYP2D6 (Homo sapiens, UniProt P10635); test: Inhibition of human CYP2D6 at 10 uM; type: ADME
Cytochrome P450 2C19 = Cytochrome P450 2C19 (Homo sapiens, UniProt P33261); test: Inhibition of human CYP2C19 at 10 uM; type: ADME; settings: 10 µM
[1] = test system: Venezuelan equine encephalitis virus; test: Antiviral activity against Venezuelan equine encephalitis virus TrD infected in Vero 76 cells assessed as reduction in virus-induced cytopathic effect after 2 days by Celltiter-Glo reagent based assay; type: functional, organism-based; settings: Vero 76, 48 h
[2] = Aqueous solubility in PBS buffer; type: physicochemical
Summary of the method: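 Solubility measured in 1× PBS at pH 7.4.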

[3] = test system: Venezuelan equine encephalitis virus; test: Antiviral activity against Venezuelan equine encephalitis virus V3526 infected in Vero 76 cells assessed as reduction in virus-induced cytopathic effect after 2 days by Celltiter-Glo reagent based assay; type: functional, organism-based; settings: V3526, Vero 76, 48 h
[4] = test system: Venezuelan equine encephalitis virus; test: Antiviral activity against Venezuelan equine encephalitis virus TrD infected in Vero 76 cells assessed as reduction in viral titer at 0.5 uM by crystal violet staining based microplaque assay relative to untreated control; type: functional, organism-based
[5] = test system: Venezuelan equine encephalitis virus; test: Antiviral activity against Venezuelan equine encephalitis virus TrD infected in Vero 76 cells assessed as reduction in viral titer at 1 uM by crystal violet staining based microplaque assay relative to untreated control; type: functional
[6] = test system: Venezuelan equine encephalitis virus; test: Antiviral activity against Venezuelan equine encephalitis virus TC83 infected in Vero 76 cells assessed as reduction in viral titer by crystal violet staining based microplaque assay relative to untreated control; type: functional, organism-based; settings: TC83, Vero 76
[7] = Cytotoxicity against african green monkey Vero 76 cells after 3 days by Celltiter-Glo reagent based assay; type: cell-based; settings: chlorocebus sabaeus, vero 76, 72 h
Summary of the method: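 Vero 76 cells were seeded overnight at 12 000/well and given an 8-point 2-fold compound series (20 mM DMSO stock) in EMEM/10% FBS with no virus. Viability was read by CellTiter-Glo after 3 days relative to untreated cells. Run in duplicate; CC50 from a four-parameter logistic or sigmoidal fit.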

[8] = test system: Venezuelan equine encephalitis virus; test: Antiviral activity against Venezuelan equine encephalitis virus TrD infected in Vero 76 cells assessed as reduction in viral titer at 5 uM by crystal violet staining based microplaque assay relative to untreated control; type: functional, organism-based
[9] = test system: Venezuelan equine encephalitis virus; test: Antiviral activity against Venezuelan equine encephalitis virus TC83 infected in Vero 76 cells assessed as reduction in virus-induced cytopathic effect after 2 days by Celltiter-Glo reagent based assay; type: functional, organism-based; settings: TC83, Vero 76, 48 h
[10] = Selectivity index, ratio of CC50 for african green monkey Vero 76 cells to EC50 for Venezuelan equine encephalitis virus TC83; type: toxicity, cell-based; settings: read-out: Ratio CC50/EC50
[11] = test system: Venezuelan equine encephalitis virus; test: Antiviral activity against Venezuelan equine encephalitis virus TC83 infected in Vero 76 cells assessed as reduction in viral titer at 1 uM by crystal violet staining based microplaque assay relative to untreated control; type: functional
[12] = Permeability at pH 7.4 by PAMPA assay; type: ADME

Sequence of CYP2D6 (P10635 whole entry): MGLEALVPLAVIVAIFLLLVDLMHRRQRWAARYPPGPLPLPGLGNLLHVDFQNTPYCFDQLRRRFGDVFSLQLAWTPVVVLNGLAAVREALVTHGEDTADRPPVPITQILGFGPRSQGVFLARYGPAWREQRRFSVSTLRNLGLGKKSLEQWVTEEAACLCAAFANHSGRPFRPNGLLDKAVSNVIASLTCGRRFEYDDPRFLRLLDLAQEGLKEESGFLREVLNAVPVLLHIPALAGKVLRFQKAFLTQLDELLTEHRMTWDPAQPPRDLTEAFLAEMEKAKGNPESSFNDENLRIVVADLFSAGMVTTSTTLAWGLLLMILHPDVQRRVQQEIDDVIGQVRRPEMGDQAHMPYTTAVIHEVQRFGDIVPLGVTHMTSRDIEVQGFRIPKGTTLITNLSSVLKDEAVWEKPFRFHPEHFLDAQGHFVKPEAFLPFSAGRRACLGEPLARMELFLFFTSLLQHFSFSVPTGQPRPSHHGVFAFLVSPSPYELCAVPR
Sequence of Cytochrome P450 2C19 (P33261 whole entry): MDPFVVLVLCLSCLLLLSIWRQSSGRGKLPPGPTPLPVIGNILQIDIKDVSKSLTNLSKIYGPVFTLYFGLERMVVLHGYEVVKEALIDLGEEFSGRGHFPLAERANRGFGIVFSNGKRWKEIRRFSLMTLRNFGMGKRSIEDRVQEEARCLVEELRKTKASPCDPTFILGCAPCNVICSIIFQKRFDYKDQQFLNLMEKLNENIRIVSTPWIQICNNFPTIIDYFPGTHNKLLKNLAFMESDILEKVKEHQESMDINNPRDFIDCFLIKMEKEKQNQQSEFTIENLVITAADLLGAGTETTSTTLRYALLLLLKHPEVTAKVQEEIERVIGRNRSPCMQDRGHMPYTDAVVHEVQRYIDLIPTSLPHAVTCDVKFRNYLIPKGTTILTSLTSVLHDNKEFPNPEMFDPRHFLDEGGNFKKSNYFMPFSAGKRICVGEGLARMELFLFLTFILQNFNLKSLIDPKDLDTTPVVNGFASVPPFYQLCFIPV

## C=C[C@H]1C[N@@]2CC[C@H]1C[C@@H]2[C@@H](O)c1ccnc2ccc(OC)cc12 [QUINIDINE]
CYP2D6
  inhibition at 10 µM: 88%

## Cc1c(OCC(F)(F)F)ccnc1C[S+]([O-])c1nc2ccccc2[nH]1 (centres undefined) [LANSOPRAZOLE]
Cytochrome P450 2C19
  inhibition (INH): 86%

## COc1ccc(NC(=O)c2cc([N+](=O)[O-])ccc2/N=C2\CN(C)CCN2C)cc1
[1]
  EC50: 0.05 µM
[2]
  solubility: 105.6 µg/mL (≈ 266 µM)
[3]
  EC50: 0.02 µM
[4]
  inhibition: Active
[5]
  inhibition: Active
[6]
  EC50: 0.17 µM
[7]
  CC50: > 50 µM
[8]
  inhibition: Active
[9]
  EC50: 0.04 µM
[10]
  selectivity ratio: > 1250
[11]
  fold change (FC): 16000000

## Cn1c(=O)c2[nH]cnc2n(C)c1=O.O [THEOPHYLLINE]
[12]
  permeability: 0.32 ×10⁻⁶ cm/s
